Assay results taken from ChEMBL document CHEMBL2439973, “Discovery of VU0409106: A negative allosteric modulator of mGlu5 with activity in a mouse model of anxiety” (Bioorg Med Chem Lett, 2013).
Activity calls are given as the source filed them. No cut-off for these calls is given here.

Experiments:
[1] = species: Rattus norvegicus; assay: Displacement of [3H]-GABA from GABA transporter in rat cerebral cortex at 10 uM relative to control; type: tissue-based
Summary of the method: (§1)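 Tested once at 10 μM in a commercial radioligand binding panel of 68 GPCRs, ion channels, kinases and transporters. Activity is given as displacement of each radioligand relative to control.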

[2] = target: 5-hydroxytryptamine receptor 2B (Homo sapiens) (UniProt P41595); assay: Displacement of [3H]-Lysergic acid diethylamide from human recombinant 5-HT2B receptor expressed in CHO-K1 cells at 10 uM relative to control; type: cell-based; summary of the method: as §1
Chain of 5-hydroxytryptamine receptor 2B (Homo sapiens) (P41595 whole entry): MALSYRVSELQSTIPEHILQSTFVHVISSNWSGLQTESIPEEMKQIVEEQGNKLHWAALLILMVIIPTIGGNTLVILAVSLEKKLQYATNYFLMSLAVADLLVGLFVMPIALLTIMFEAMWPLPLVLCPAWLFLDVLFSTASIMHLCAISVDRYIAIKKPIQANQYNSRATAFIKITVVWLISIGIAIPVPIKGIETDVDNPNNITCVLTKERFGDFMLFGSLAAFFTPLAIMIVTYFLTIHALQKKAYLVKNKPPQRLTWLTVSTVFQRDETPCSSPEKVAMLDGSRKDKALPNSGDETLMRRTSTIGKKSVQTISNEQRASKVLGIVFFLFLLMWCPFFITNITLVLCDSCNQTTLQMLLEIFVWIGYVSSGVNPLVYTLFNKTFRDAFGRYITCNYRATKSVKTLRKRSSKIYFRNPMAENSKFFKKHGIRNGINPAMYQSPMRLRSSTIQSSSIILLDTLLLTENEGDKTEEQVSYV

[3] = species: Rattus norvegicus; assay: Displacement of [35S]-ATP-alpha-S from purinergic P2Y receptor in rat brain at 10 uM relative to control; type: tissue-based; summary of the method: as §1
[4] = species: Oryctolagus cuniculus; assay: Displacement of [3H]-alpha,beta-Methylene-ATP from purinergic P2x receptor in rabbit urinary bladder at 10 uM relative to control
[5] = target: Prostaglandin E2 receptor EP4 subtype (Homo sapiens) (UniProt P35408); assay: Displacement of [3H]-PGE2 from human recombinant prostanoid EP4 receptor expressed in rat Chem-1 cells at 10 uM relative to control; type: cell-based
[6] = target: Mu-type opioid receptor (Homo sapiens) (UniProt P35372); assay: Displacement of [3H]-Diprenorphine from human recombinant mu opioid receptor expressed in CHO-K1 cells at 10 uM relative to control; type: cell-based; summary of the method: as §1
[7] = target: Delta-type opioid receptor (Homo sapiens) (UniProt P41143); assay: Displacement of [3H]-Naltrindole from human recombinant delta opioid receptor expressed in HEK293 cells at 10 uM relative to control; type: cell-based; summary of the method: as §1
[8] = target: Acetylcholine receptor subunit alpha (Homo sapiens) (UniProt P02708); assay: Displacement of [125I]-alpha-Bungarotoxin from nicotinic acetylcholine alpha1 receptor bungarotoxin binding site in human RD cells at 10 uM relative to control; type: cell-based; summary of the method: as §1
[9] = target: Neuropeptide Y receptor type 1 (Homo sapiens) (UniProt P25929); assay: Displacement of [125I]-Peptide YY from neuropeptide Y Y1 receptor in human SK-N-MC cells at 10 uM relative to control; type: cell-based; summary of the method: as §1
Chain of Neuropeptide Y receptor type 1 (Homo sapiens) (P25929 whole entry): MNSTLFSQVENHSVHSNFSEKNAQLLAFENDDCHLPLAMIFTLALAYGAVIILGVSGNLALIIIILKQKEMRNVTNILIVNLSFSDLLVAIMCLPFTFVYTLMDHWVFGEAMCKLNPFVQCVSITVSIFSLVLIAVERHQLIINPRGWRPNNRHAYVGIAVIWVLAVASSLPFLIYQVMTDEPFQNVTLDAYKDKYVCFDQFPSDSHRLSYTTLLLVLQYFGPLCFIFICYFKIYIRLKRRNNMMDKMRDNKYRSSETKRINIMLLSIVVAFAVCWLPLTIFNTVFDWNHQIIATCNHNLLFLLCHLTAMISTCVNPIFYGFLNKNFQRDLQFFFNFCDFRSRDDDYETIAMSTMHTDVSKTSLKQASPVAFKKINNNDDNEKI

[10] = target: Cysteinyl leukotriene receptor 1 (Homo sapiens) (UniProt Q9Y271); assay: Displacement of [3H]-LTD4 from human recombinant leukotriene cysteinyl CysLT1 receptor expressed in CHO-K1 cells at 10 uM relative to control; type: cell-based; summary of the method: as §1
[11] = species: Mus musculus; assay: Displacement of [125I]-Interleukin-1beta from IL-1 receptor in mouse 3T3-SWISS cells at 10 uM relative to control; type: cell-based; summary of the method: as §1
[12] = target: Histamine H2 receptor (Homo sapiens) (UniProt P25021); assay: Displacement of [125I]-Aminopotentidine from human recombinant histamine H2 receptor expressed in CHO-K1 cells at 10 uM relative to control; type: cell-based; summary of the method: as §1
[13] = target: Glutamate NMDA receptor (Rattus norvegicus) (UniProt P35439+Q00959+Q00960+Q00961+Q62645+Q8VHN2+Q9R1M7); assay: Displacement of [3H]-TCP from NMDA receptor phencyclidine binding site in rat cerebral cortex at 10 uM relative to control; type: tissue-based
[14] = species: Rattus norvegicus; assay: Displacement of [3H]-Muscimol from central-type GABAA receptor muscimol binding site in cerebellum-less rat brain homogenate at 10 uM relative to control; type: tissue-based; summary of the method: as §1
[15] = target: Estrogen receptor (Homo sapiens) (UniProt P03372); assay: Displacement of [3H]-Estradiol from human recombinant ERalpha receptor expressed in insect Sf9 cells at 10 uM relative to control; summary of the method: as §1
Chain of Estrogen receptor (Homo sapiens) (P03372 whole entry): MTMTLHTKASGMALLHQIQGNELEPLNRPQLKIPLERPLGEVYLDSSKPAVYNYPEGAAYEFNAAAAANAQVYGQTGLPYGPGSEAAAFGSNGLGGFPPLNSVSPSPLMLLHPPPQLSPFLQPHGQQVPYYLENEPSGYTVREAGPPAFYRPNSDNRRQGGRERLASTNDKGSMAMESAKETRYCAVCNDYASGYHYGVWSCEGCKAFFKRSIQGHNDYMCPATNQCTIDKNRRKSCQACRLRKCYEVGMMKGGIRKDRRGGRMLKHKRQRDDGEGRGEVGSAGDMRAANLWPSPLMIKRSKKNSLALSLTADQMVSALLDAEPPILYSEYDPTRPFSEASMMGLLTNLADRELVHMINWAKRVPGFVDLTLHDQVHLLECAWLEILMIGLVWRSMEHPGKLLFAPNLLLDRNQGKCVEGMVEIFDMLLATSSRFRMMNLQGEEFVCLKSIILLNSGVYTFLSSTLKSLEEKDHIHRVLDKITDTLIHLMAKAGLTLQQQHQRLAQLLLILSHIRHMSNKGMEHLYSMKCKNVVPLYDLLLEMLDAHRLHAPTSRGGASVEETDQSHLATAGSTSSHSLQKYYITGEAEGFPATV

[16] = target: Endothelin-1 receptor (Homo sapiens) (UniProt P25101); assay: Displacement of [125I]-Endothelin-1 from human recombinant ETA receptor expressed in CHO-K1 cells at 10 uM relative to control; type: cell-based; summary of the method: as §1
Chain of Endothelin-1 receptor (Homo sapiens) (P25101 whole entry): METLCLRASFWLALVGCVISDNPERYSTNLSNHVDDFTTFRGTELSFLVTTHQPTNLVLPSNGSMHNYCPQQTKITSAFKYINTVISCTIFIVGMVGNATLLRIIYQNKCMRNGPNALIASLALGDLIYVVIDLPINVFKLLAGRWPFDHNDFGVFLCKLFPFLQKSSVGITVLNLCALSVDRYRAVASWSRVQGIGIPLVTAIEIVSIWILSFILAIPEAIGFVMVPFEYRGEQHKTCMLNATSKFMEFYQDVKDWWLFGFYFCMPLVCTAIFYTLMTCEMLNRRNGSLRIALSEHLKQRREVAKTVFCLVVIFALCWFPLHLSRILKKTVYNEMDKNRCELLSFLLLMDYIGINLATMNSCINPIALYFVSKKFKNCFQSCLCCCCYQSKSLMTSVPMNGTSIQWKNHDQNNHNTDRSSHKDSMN

[17] = target: D(2) dopamine receptor (Homo sapiens) (UniProt P14416); assay: Displacement of [3H]-Spiperone from human recombinant dopamine D2S receptor expressed in CHO cells at 10 uM relative to control; type: cell-based
Chain of D(2) dopamine receptor (Homo sapiens) (P14416 whole entry): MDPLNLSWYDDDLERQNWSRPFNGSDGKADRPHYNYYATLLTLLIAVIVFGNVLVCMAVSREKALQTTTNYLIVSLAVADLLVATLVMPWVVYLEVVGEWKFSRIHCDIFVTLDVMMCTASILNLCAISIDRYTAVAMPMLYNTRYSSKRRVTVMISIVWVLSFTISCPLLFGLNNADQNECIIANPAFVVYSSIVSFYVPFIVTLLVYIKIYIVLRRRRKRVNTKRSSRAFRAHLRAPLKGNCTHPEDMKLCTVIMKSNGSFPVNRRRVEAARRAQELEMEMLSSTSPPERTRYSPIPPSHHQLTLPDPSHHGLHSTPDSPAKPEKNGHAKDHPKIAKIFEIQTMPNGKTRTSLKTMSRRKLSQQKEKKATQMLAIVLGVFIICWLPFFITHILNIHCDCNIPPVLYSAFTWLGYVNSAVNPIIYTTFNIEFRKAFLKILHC

[18] = target: D(3) dopamine receptor (Homo sapiens) (UniProt P35462); assay: Displacement of [3H]-Spiperone from human recombinant dopamine D3 receptor expressed in CHO cells at 10 uM relative to control; type: cell-based
Chain of D(3) dopamine receptor (Homo sapiens) (P35462 whole entry): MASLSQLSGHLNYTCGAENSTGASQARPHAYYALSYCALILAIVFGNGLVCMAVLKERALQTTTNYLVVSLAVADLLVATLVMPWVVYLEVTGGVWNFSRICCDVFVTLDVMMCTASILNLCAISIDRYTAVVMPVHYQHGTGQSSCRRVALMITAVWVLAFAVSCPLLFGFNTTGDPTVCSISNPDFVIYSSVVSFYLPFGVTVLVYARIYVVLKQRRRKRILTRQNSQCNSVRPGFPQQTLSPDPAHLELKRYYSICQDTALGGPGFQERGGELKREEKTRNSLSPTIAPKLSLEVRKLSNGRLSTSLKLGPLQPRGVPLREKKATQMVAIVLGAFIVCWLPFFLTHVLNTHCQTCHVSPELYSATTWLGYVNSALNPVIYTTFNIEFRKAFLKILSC

[19] = target: Cannabinoid receptor 1 (Homo sapiens) (UniProt P21554); assay: Displacement of [3H]-SR141716A from human recombinant CB1 receptor expressed in rat Chem-1 cells at 10 uM relative to control; type: cell-based
[20] = species: Rattus norvegicus; assay: Displacement of [125I]-Omega-Conotoxin GVIA from N-type calcium channel in rat frontal brain at 10 uM relative to control; summary of the method: as §1
[21] = species: Rattus norvegicus; assay: Displacement of [3H]-Nitrendipine from L-type calcium channel dihydropyridine binding site in rat cerebral cortex at 10 uM relative to control; type: tissue-based; summary of the method: as §1
[22] = target: B1 bradykinin receptor (Homo sapiens) (UniProt P46663); assay: Displacement of [3H]-(Des-Arg10)-Kallidin from bradykinin B1 receptor in human IMR90 cells at 10 uM relative to control; type: cell-based; details: IMR-90; summary of the method: as §1
Chain of B1 bradykinin receptor (Homo sapiens) (P46663 whole entry): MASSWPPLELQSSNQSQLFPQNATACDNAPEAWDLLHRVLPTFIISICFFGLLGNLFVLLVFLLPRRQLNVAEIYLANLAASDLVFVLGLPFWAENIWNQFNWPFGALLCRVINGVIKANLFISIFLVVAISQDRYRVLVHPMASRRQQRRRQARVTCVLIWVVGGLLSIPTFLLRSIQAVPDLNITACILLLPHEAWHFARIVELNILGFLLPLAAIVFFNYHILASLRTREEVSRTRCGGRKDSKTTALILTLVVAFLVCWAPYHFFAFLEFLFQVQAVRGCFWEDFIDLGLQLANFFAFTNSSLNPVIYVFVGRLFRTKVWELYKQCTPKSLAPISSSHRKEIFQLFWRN

[23] = target: B2 bradykinin receptor (Homo sapiens) (UniProt P30411); assay: Displacement of [3H]-Bradykinin from human recombinant bradykinin B2 receptor expressed in rat Chem-1 cells at 10 uM relative to control; type: cell-based; summary of the method: as §1
Chain of B2 bradykinin receptor (Homo sapiens) (P30411 whole entry): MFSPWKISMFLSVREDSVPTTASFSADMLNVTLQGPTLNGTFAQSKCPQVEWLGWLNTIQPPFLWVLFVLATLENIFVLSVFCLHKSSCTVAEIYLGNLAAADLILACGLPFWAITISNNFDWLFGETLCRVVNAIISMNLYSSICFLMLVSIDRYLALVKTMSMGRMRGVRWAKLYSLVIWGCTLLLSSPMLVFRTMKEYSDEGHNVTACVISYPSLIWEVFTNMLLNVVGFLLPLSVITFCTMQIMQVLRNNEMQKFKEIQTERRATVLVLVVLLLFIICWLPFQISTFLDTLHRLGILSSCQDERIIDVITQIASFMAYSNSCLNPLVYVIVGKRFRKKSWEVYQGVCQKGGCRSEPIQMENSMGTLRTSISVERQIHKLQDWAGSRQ

[24] = target: Beta-1 adrenergic receptor (Homo sapiens) (UniProt P08588); assay: Displacement of [125I]-Cyanopindolol from human recombinant adrenergic beta1 receptor expressed in CHO-K1 cells at 10 uM relative to control; type: cell-based; summary of the method: as §1
[25] = target: Adenosine receptor A1 (Homo sapiens) (UniProt P30542); assay: Displacement of [3H]-DPCPX from human recombinant adenosine A1 receptor expressed in CHO cells at 10 uM relative to control; type: cell-based; summary of the method: as §1
[26] = target: Adenosine receptor A2a (Homo sapiens) (UniProt P29274); assay: Displacement of [3H]-CGS-21680 from human recombinant adenosine A2A receptor expressed in HEK293 cells at 10 uM relative to control; type: cell-based; summary of the method: as §1
[27] = target: Adenosine receptor A3 (Homo sapiens) (UniProt P0DMS8); assay: Displacement of [125I]-AB-MECA from human recombinant adenosine A3 receptor expressed in CHO-K1 cells at 10 uM relative to control; type: cell-based; summary of the method: as §1
Chain of Adenosine receptor A3 (Homo sapiens) (P0DMS8 whole entry): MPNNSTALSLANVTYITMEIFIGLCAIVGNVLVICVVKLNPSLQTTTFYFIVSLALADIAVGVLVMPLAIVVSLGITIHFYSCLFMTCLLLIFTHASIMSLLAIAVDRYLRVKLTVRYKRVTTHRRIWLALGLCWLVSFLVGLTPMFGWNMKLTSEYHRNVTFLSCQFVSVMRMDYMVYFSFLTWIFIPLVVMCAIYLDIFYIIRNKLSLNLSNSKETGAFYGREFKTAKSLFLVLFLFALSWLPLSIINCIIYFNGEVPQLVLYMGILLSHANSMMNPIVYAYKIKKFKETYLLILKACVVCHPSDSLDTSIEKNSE

[28] = target: Metabotropic glutamate receptor 7 (Rattus norvegicus) (UniProt P35400); assay: Allosteric modulation of rat mGlu7 receptor expressed in HEK293 cells coexpressing G protein-activated inward rectifier potassium channel assessed as effect on L-AP4-induced thallium flux at 10 uM; type: cell-based
[29] = target: Metabotropic glutamate receptor 6 (Rattus norvegicus) (UniProt P35349); assay: Allosteric modulation of rat mGlu6 receptor expressed in HEK293 cells coexpressing G protein-activated inward rectifier potassium channel assessed as effect on glutamate-induced thallium flux at 10 uM; type: cell-based
[30] = target: Metabotropic glutamate receptor 1 (Rattus norvegicus) (UniProt P23385); assay: Allosteric modulation of rat mGlu1 receptor expressed in HEK293 cells assessed as effect on glutamate-induced calcium mobilization at 10 uM; type: functional, cell-based
Chain of Metabotropic glutamate receptor 1 (Rattus norvegicus) (P23385 19-1199 limits assumed): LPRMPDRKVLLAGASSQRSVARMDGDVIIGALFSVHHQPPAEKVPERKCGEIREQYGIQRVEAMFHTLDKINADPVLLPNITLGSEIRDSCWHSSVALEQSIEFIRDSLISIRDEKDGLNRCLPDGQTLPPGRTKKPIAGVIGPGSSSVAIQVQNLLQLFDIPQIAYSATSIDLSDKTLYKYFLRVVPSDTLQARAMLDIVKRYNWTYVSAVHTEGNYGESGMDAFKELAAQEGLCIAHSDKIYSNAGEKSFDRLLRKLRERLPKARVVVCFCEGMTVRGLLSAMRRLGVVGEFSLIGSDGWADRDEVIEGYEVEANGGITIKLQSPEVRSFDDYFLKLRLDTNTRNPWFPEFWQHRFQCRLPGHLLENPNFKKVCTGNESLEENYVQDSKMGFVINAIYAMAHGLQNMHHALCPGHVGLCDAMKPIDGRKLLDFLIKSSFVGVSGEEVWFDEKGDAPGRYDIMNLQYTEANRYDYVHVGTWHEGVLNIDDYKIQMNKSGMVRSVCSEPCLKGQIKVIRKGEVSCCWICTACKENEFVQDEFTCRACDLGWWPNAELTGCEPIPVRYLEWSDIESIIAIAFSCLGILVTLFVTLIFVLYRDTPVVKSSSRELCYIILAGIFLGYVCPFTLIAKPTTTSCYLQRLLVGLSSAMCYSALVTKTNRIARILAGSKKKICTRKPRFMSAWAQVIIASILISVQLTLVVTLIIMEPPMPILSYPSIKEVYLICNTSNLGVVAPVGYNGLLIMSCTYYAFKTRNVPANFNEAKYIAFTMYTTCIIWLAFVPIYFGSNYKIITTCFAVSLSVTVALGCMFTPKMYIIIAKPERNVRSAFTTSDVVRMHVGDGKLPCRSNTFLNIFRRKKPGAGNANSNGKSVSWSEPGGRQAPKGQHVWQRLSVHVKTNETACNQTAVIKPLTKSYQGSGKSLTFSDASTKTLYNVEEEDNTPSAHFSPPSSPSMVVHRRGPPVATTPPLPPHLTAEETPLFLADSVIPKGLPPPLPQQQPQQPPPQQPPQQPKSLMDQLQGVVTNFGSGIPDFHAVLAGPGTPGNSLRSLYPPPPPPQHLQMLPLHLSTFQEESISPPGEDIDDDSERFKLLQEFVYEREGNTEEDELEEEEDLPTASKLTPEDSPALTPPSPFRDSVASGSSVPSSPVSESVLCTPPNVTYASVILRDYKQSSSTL

[31] = Cmax in CD-1 mouse brain at 10 mg/kg, ip by LC-MS/MS analysis; type: ADME, organism-based; design: dose 10 mg/kg, route intraperitoneal
[32] = tested on: Plasma; assay: Cmax in CD-1 mouse plasma at 10 mg/kg, ip by LC-MS/MS analysis; type: ADME, organism-based; design: dose 10 mg/kg, route intraperitoneal; details: in vivo
[33] = tested on: Plasma; assay: Tmax in CD-1 mouse plasma at 10 mg/kg, ip by LC-MS/MS analysis; type: ADME, organism-based; design: dose 10 mg/kg, route intraperitoneal; details: in vivo

Cc1csc(NC(=O)c2cc(F)cc(Oc3cncnc3)c2)n1
inhibition [1]: > 35% | inhibition [2]: > 35% | inhibition [3]: > 35% | inhibition [4]: > 35% | inhibition [5]: > 35% | inhibition [6]: > 35% | inhibition [7]: > 35% | inhibition [8]: > 35% | inhibition [9]: > 35% | inhibition [10]: > 35% | inhibition [11]: > 35% | inhibition [12]: > 35% | inhibition [13]: > 35% | inhibition [14]: > 35% | inhibition [15]: > 35% | inhibition [16]: > 35% | inhibition [17]: > 35% | inhibition [18]: > 35% | inhibition [19]: > 35% | inhibition [20]: > 35% | inhibition [21]: > 35% | inhibition [22]: > 35% | inhibition [23]: > 35% | inhibition [24]: > 35% | inhibition [25]: > 35% | inhibition [26]: > 35% | inhibition [27]: > 35% | Activity [28]: inactive | Activity [29]: inactive | Activity [30]: inactive | Cmax [31]: 1350 ng/g | Cmax [32]: 1450 ng/mL | Tmax [33]: 15 min
